Laboratory results as given in ChEMBL document CHEMBL1133492, “Design, synthesis, and biological evaluation of fluoronitrophenyl substituted folate analogues as potential inhibitors of GAR transformylase and AICAR transformylase” (Bioorg Med Chem Lett, 2000).
Activity calls are given as the source filed them. The calls are words filed in the database; no cut-off is given here.

How the values were obtained:
CCRF-CEM [1] = assay: Cytotoxicity in the absence of thymidine and presence of hypoxanthine against CCRF-CEM cell line; assay type: functional, cell-based; settings: Homo sapiens
Outline: (§1)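 CCRF-CEM cells were grown in purine- and pyrimidine-free medium, with thymidine and/or hypoxanthine added or omitted as each line specifies. The cytotoxic potency was reported as an IC50 (µM).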

CCRF-CEM [2] = assay: Cytotoxicity in the absence of hypoxanthine and presence of thymidine against CCRF-CEM cell line; assay type: functional, cell-based; settings: Homo sapiens; outline: as §1
[3] = biological target: T1, Trifunctional purine biosynthetic protein adenosine-3 (Homo sapiens) (UniProt P22102); assay: In vitro inhibitory activity against Glycinamide ribonucleotide transformylase (GAR Tfase+GAR) pre-incubation of 6 hr at 250 uM concentration
T1 sequence (whole entry): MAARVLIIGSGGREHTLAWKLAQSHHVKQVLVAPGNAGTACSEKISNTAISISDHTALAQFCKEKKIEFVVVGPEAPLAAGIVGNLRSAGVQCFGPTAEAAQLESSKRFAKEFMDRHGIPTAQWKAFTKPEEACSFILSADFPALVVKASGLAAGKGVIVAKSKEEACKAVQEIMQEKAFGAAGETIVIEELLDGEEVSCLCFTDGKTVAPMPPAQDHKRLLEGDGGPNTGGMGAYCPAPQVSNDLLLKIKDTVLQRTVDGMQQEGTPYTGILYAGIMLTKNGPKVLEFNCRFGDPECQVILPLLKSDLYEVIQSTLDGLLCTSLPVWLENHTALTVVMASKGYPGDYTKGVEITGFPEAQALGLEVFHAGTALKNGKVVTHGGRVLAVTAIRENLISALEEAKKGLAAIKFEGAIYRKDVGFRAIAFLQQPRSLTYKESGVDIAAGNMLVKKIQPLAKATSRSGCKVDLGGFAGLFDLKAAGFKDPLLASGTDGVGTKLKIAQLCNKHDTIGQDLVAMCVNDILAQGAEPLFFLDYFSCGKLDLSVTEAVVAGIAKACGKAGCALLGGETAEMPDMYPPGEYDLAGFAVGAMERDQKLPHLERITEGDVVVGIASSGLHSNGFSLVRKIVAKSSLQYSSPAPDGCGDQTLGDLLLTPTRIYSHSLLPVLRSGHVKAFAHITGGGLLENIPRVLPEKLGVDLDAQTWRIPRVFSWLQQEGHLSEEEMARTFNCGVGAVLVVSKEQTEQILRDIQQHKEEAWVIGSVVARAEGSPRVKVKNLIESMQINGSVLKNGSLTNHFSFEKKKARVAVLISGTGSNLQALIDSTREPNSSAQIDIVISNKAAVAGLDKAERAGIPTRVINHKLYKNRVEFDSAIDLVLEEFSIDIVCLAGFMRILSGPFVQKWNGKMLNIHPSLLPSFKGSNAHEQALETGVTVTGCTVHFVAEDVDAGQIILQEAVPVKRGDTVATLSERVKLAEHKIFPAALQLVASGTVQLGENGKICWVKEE

CCRF-CEM [4] = assay: Cytotoxicity in the absence of thymidine and hypoxanthine against CCRF-CEM cell line; assay type: functional, cell-based; settings: Homo sapiens; outline: as §1
[5] = biological target: T2, Bifunctional purine biosynthesis protein ATIC (Homo sapiens, UniProt P31939); assay: In vitro inhibitory activity against Aminoimidazole carboxamide ribonucleotide transformylase pre-incubated for 12 hr at 250 uM; Not active.
Outline: (§2)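 The AICAR Tfase assay solution was pre-incubated with inhibitor (250 µM, or 25 µM where the line states) for 12 h at room temperature. The reaction was then started by adding AICAR, and enzyme inhibition was measured.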
Target sequence in this assay (P31939 whole entry, looked up): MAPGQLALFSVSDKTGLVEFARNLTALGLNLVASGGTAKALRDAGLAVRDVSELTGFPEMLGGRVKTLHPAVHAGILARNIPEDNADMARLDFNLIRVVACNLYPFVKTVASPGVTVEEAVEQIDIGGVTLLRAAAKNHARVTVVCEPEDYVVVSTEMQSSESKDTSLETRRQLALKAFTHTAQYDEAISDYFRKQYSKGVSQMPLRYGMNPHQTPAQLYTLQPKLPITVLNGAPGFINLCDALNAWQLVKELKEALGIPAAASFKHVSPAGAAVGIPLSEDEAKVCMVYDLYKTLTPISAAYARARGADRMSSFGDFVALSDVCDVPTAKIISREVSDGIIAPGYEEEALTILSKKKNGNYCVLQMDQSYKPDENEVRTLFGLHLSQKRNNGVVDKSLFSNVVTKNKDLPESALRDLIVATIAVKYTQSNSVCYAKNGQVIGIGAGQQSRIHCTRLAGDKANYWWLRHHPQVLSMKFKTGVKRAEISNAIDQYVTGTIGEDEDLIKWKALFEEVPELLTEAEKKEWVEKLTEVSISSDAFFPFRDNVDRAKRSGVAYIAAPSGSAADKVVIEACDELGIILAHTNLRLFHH

[6] = biological target: T1, Trifunctional purine biosynthetic protein adenosine-3 (Homo sapiens); assay: In vitro inhibitory activity against Glycinamide ribonucleotide transformylase (GAR Tfase) following 3 min pre-incubation at 250 uM concentration
CCRF-CEM [7] = assay: Cytotoxicity in the presence of thymidine and hypoxanthine against CCRF-CEM cell line; assay type: functional, cell-based; settings: Homo sapiens; outline: as §1
[8] = biological target: T1, Trifunctional purine biosynthetic protein adenosine-3 (Homo sapiens); assay: In vitro inhibitory activity at 250 uM concentration against Glycinamide ribonucleotide transformylase (GAR Tfase) pre-incubation time (6 hr).
[9] = biological target: T1, Trifunctional purine biosynthetic protein adenosine-3 (Homo sapiens); assay: In vitro inhibitory activity against Glycinamide ribonucleotide transformylase (GAR Tfase+GAR) following 30 min pre-incubation at 250 uM concentration
[10] = biological target: T1, Trifunctional purine biosynthetic protein adenosine-3 (Homo sapiens); assay: In vitro inhibitory activity against Glycinamide ribonucleotide transformylase (GAR Tfase+GAR) following 3 min pre-incubation at 250 uM concentration
[11] = biological target: T2, Bifunctional purine biosynthesis protein ATIC; assay: In vitro inhibitory activity against Aminoimidazole carboxamide ribonucleotide transformylase pre-incubed for 12 hr at 250 uM; outline: as §2
Target sequence in this assay (P31939 whole entry, looked up): as above

[12] = biological target: T1, Trifunctional purine biosynthetic protein adenosine-3 (Homo sapiens); assay: In vitro inhibitory activity against Glycinamide ribonucleotide transformylase (GAR Tfase) after 3 min at 25 uM; […]
[13] = biological target: T1, Trifunctional purine biosynthetic protein adenosine-3 (Homo sapiens); assay: (§3) In vitro inhibitory activity against Glycinamide ribonucleotide transformylase (GAR Tfase) after 6 hr at 25 uM
[14] = biological target: T1, Trifunctional purine biosynthetic protein adenosine-3 (Homo sapiens); assay: as §3; remark: listed apart in the source
[15] = biological target: T1, Trifunctional purine biosynthetic protein adenosine-3 (Homo sapiens); assay: In vitro inhibitory activity against Glycinamide ribonucleotide transformylase (GAR Tfase) after 30 min at 25 uM; Not active
[16] = biological target: T1, Trifunctional purine biosynthetic protein adenosine-3 (Homo sapiens); assay: In vitro inhibitory activity against Glycinamide ribonucleotide transformylase (GAR Tfase) after 3 min at 25 uM
[17] = biological target: T1, Trifunctional purine biosynthetic protein adenosine-3 (Homo sapiens); assay: In vitro inhibitory activity against Glycinamide ribonucleotide transformylase (GAR Tfase) after 30 min at 25 uM
[18] = biological target: T2, Bifunctional purine biosynthesis protein ATIC; assay: In vitro inhibitory activity against Aminoimidazole carboxamide ribonucleotide transformylase; outline: as §2
Target sequence in this assay (P31939 whole entry): as the sequence (P31939 whole entry, looked up) above

[19] = biological target: T1, Trifunctional purine biosynthetic protein adenosine-3 (Homo sapiens); assay: In vitro inhibitory activity against Glycinamide ribonucleotide transformylase (GAR Tfase) after 1 hr at 25 uM
[20] = biological target: T1, Trifunctional purine biosynthetic protein adenosine-3 (Homo sapiens); assay: In vitro activity against Glycinamide ribonucleotide transformylase (GAR Tfase) after 30 min at 25 uM
[21] = biological target: T1, Trifunctional purine biosynthetic protein adenosine-3 (Homo sapiens); assay: In vitro activity against Glycinamide ribonucleotide transformylase (GAR Tfase) after 3 min at 25 uM

Row | Compound | IC50 (CCRF-CEM [1]) [µM] | IC50 (CCRF-CEM [2]) [µM] | inhibition [3] [%] | IC50 (CCRF-CEM [4]) [µM] | inhibition [5] | inhibition [6] [%] | IC50 (CCRF-CEM [7]) [µM] | inhibition [8] [%] | inhibition [9] [%] | inhibition [10] [%] | inhibition [11] [%] | other results
1 | COC(=O)c1ccc(CN(CCc2c(N)nc(N)nc2O)c2cc(F)cc(F)c2[N+](=O)[O-])cc1 | > 100 | 91 | 30 | > 100 | inactive | 16 | > 100 | 0 | 29 | 32 | – | –
2 | Nc1nc(N)c(CCCNc2cc(F)c([N+](=O)[O-])cc2[N+](=O)[O-])c(O)n1 | 1 | 1.1 | 2 | 1 | – | 76 | 1.2 | 39 | 75 | 100 | 64 | inhibition [12]: inactive; inhibition [13]: 56%; inhibition [14]: 58%; inhibition [15]: inactive; inhibition [16]: 76%; inhibition [17]: 71%
3 | Nc1nc2ccc(CN(Cc3ccc([N+](=O)[O-])c(F)c3)c3ccc(C(=O)NC(CCC(=O)O)C(=O)O)cc3)cc2c(=O)[nH]1 (stereo not drawn) | – | – | – | – | – | – | – | – | – | – | – | Ki [18]: 52 µM
4 | COC(=O)c1ccc(CN(CCCc2c(N)nc(N)nc2O)c2cc(F)cc(F)c2[N+](=O)[O-])cc1 | > 100 | > 100 | 6 | > 100 | inactive | 6 | > 100 | 0 | 12 | 25 | – | inhibition [12]: inactive; inhibition [19]: 39%; inhibition ([19]; in the assay text read “after 6 hr” for “after 1 hr”): 84%; % control activity remaining [20]: 76%; % control activity remaining [21]: 78%; inhibition [15]: inactive
5 | COC(=O)c1ccc(CN(CCc2c(N)nc(N)nc2O)c2cc(F)c([N+](=O)[O-])cc2[N+](=O)[O-])cc1 | 1.7 | 1.9 | 27 | 1.3 | – | 47 | 1.1 | 2 | 54 | 66 | 75 | –
6 | COC(=O)c1ccc(CN(CCc2c(N)nc(N)nc2O)c2cc(F)ccc2[N+](=O)[O-])cc1 | 72 | 66 | 47 | 72 | – | 78 | 72 | 12 | 62 | 81 | 94 | –
7 | COC(=O)c1ccc(CN(CCCc2c(N)nc(N)nc2O)c2ccc([N+](=O)[O-])c(F)c2F)cc1 | 55 | 45 | 75 | 41 | – | 61 | 45 | 41 | 78 | 82 | 96 | –
8 | COC(=O)c1ccc(CN(CCc2c(N)nc(N)nc2O)c2ccc([N+](=O)[O-])c(F)c2F)cc1 | 36 | 61 | 67 | 48 | – | 68 | 67 | 30 | 85 | 79 | 73 | –
9 | COC(=O)c1ccc(CN(CCCc2c(N)nc(N)nc2O)c2cc(F)ccc2[N+](=O)[O-])cc1 | 55 | 43 | 8 | 45 | inactive | 70 | 30 | 0 | 44 | 75 | – | –
